Measured values published in article PMC11661456 (Science Advances, 2024).
Entries after “also recorded” stand apart in the source; their conditions may differ.

Assays:
[1] = molecular target: T1, AbBioC (Acinetobacter baumannii, UniProt A0A1E3M3A7); test: Isothermal titration calorimetry of ligand binding to AbBioC; set-up: species or system A. baumannii; details: for binding stoichiometry (N): ITC, single binding site model, mean ± SD (n = 3)
T1 sequence (A0A1E3M3A7 1-249): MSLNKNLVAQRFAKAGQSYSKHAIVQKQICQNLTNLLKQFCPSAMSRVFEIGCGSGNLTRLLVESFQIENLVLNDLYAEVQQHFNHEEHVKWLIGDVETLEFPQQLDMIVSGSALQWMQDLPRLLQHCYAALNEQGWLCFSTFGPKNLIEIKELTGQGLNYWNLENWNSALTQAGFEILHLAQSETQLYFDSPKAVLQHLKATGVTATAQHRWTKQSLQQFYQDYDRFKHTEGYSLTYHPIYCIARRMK
How it was run: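 His6-SUMO-tagged AbBioC, Ni-NTA purified. ITC at 25°C in 20 mM tris (pH 8.0), 300 mM NaCl. AbBioC (20 μM) in cell, titrated with SAM or test compound (200 μM) in 20 injections: 0.4 μl first, then 2.0 μl every 120 s. Data fitted to single-site model; N and Kd given as mean ± SD of three replicates.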

[2] = molecular target: T2, AbBioC methyltransferase (Acinetobacter baumannii, UniProt A0A1E3M3A7); format: biochemical, A. baumannii
T2 sequence (A0A1E3M3A7 1-249): T1 sequence (A0A1E3M3A7 1-249)

[3] = tested on: bioC-expressing bacterium; test: Effect of free SIN on viability of bioC-expressing bacterium; format: cell-based; details: free (not nanoparticle-loaded) SIN
[4] = tested on: BcBioC; details: in vitro; cited from earlier work
[5] = tested on: A. baumannii; test: Colistin E-test; format: cell-based
[6] = tested on: mcr-1–expressing A. baumannii; test: Bacterial lysis assay, mcr-1-expressing A. baumannii; format: cell-based
How it was run: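 mcr-1–bearing A. baumannii and its ΔbioC mutant washed three times in biotin-free PBS, then seeded at 2 × 10^8 CFU/ml into 2 ml PBS with or without colistin (8 μg/ml). PBS-only groups served as untreated controls. Positive control arms used a reference inhibitor (4 μg/ml) alone, colistin (8 μg/ml) alone, or both together.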

[7] = tested on: mcr-1–harboring K. pneumoniae; test: Bacterial lysis assay, mcr-1-harboring K. pneumoniae; format: cell-based; details: colistin 8 μg/ml; MCR-1-expressing K. pneumoniae ΔbioC (FYJ6186)
[8] = tested on: K. pneumoniae; test: Colistin E-test; format: cell-based; details: ATCC 43816 upon MCR-1 expression

| Compound | Kd [1] | binding stoichiometry (N) [1] | binding affinity of SIN compared with SAM (fold, Kd) ([1]; ITC Kd of SIN versus the physiological ligand SAM) | Ki [2] | effect on the ability of AbBioC to initiate biotin synthesis ([2]; DTB/biotin bioassay, in vitro reconstituted system) | ability of free SIN to diminish bacterial viability [3] | inactivation of BcBioC enzyme [4] | colistin MIC (E-test) ([5]; AB18PR065 + mcr-4.3, 0.2% glu M9) | colistin MIC (E-test) ([5]; ATCC 17978 + plasmid-borne mcr-1, LB) | colistin MIC (E-test) ([5]; ATCC 17978 without mcr-1, LB) | bacterial lysis / viability ([6]; colistin 8 μg/ml alone, FYJ6179 in PBS, 20 hours) | bacterial killing by colistin of the ΔbioC mutant ([6]; colistin 8 μg/ml, mcr-1–expressing A. baumannii ΔbioC (FYJ6181)) | bacterial killing by colistin of the ΔbioC mutant [7] | colistin MIC (E-test) [8] |
| --- | --- | --- | --- | --- | --- | --- | --- | --- | --- | --- | --- | --- | --- | --- |
| C[S+](CC[C@H](N)C(=O)[O-])C[C@H]1O[C@@H](n2cnc3c(N)ncnc32)[C@H](O)[C@@H]1O (stereo partly drawn) [SAM, S-adenosyl-L-methionine] | 2570 ± 750 nM | 0.95 ± 0.13 | – | – | – | – | – | – | – | – | – | – | – | – |
| Nc1ncnc2c1ncn2[C@@H]1O[C@H](C[C@@H](N)CC[C@H](N)C(=O)O)[C@@H](O)[C@H]1O [SIN, sinefungin] | 808 ± 135 nM | 1.180 ± 0.008 | around threefold | ~370 nM | efficiently interferes; also recorded: effectively kills AbBioC | inability | efficiently inactivate | – | – | – | – | – | – | – |
| colistin | – | – | – | – | – | – | – | 8.0 µg/mL | 4.0 µg/mL | 0.5 µg/mL | neither MAC13772 inhibitor (4 μg/ml) nor colistin (8 μg/ml) lysed bacterial cells | resensitize; also recorded: vulnerability | fails to render the K. pneumoniae ΔbioC mutant insusceptible | 32 µg/mL |
